Experimental data of several laboratories.
Each line is one published result; the experiments were not run side by side.
Target: 5-hydroxytryptamine receptor 2C (HTR2C, Homo sapiens, UniProt P28335)
One construct used (P28335 33-458): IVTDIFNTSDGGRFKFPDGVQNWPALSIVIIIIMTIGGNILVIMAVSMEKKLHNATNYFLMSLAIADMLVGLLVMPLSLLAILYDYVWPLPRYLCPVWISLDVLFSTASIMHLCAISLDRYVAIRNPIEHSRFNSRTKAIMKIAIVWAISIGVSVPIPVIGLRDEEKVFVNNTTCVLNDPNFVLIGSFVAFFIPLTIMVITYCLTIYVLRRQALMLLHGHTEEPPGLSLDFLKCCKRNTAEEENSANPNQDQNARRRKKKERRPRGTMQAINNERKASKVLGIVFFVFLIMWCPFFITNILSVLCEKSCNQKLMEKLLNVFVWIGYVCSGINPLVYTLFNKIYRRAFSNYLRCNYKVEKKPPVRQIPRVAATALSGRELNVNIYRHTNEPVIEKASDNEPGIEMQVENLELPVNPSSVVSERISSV

For `C#CCOCCOc1ccc2c3c1C1CCCC1N3CCNC2` (racemic), the EC50 was 53.4 nM (calcium signal, agonist, fluorescence).
For `CC1Cc2ccccc2N1C(=O)NCCCCN(C)[C@@H]1Cc2cccc3[nH]c(=O)n(c23)C1` (mixture of isomers), the Ki was > 10000 nM (ligand displacement, radioligand).
For `C#CCOCCOCCOc1ccc2c3c1C1CCCC1N3CCNC2` (racemic), the EC50 was 237 nM (calcium signal, agonist, fluorescence).
With `CNc1nc2cc(OCCCCN3CCC(c4cccc(Cl)c4Cl)CC3)ccc2s1` the Ki was 73 nM (cell-free assay, radioligand).
For `Fc1ccc(CCCCN2CCN(c3ccccn3)CC2)cc1`, the Ki was > 10000 nM (ligand displacement, radioligand).
For `CC(C)(C)c1cc(C(C)(C)CO)c(O)cc1NC(=O)c1c[nH]c2ccccc2c1=O`, the Ki was 1550 nM (ligand displacement, radioligand).
`O=C1c2ccccc2CCN1CCCCN1CCN(c2cccc(Cl)c2Cl)CC1` gave a Ki of 354 nM (ligand displacement, radioligand).
The Ki of `Cc1nc2cc(OCCCCN3CCN(c4cccc(Cl)c4Cl)CC3)ccc2s1` is reported as 160 nM (cell-free assay, radioligand).
The Ki of `CCCCN1CCC(COC(=O)c2ccc(N)c(OCF)c2)CC1` is reported as > 10000 nM (cell-free assay, radioligand).
`CN(CCCCNC(=O)c1cc2ccccc2[nH]1)[C@@H]1Cc2cccc3[nH]c(=O)n(c23)C1` gave a Ki of 2440 nM (ligand displacement, radioligand).
`OC[C@@]12C[C@@H]1[C@@H](n1cnc3c(N[C@@H](C4CCC4)C4CC4)nc(I)nc31)[C@H](O)[C@@H]2O` gave a Kb of 148 nM (calcium signal, antagonist).
The Ki of `COc1cc(OC)c(C(=O)CCCCN2CCC3(CC2)NC(=O)NC3=O)cc1NS(=O)(=O)c1ccc(C(F)(F)F)cc1` is reported as 0.99 nM (ligand displacement, radioligand).
The Ki of `CN(Cc1ccc(NC(=O)C2=Cc3cc(-c4ccc(OCCCF)cc4)ccc3CCC2)cc1)C1CCOCC1` is reported as 1020 nM (ligand displacement, radioligand).
